The IC50 is the concentration at which inhibition is half-maximal. Low readings indicate inhibition by little substance, high ones a need for much substance.

Activity calls are given as the source filed them. The rule behind the calls is not given here. Some results are limits rather than exact numbers.

Two molecules from ChEMBL document CHEMBL1153610, “Synthesis and antiprotozoal activities of dicationic bis(phenoxymethyl)benzenes, bis(phenoxymethyl)naphthalenes, and bis(benzyloxy)naphthalenes” (Eur J Med Chem, 2009) can be followed below.

The nature of data set [1]: Selectivity index, ratio of IC50 for rat L6 cells to IC50 for Trypanosoma brucei rhodesiense STIB900. It is filed as toxicity, cell-based. As to conditions: read-out: Ratio IC50.
In data set [2] the test system is Trypanosoma brucei rhodesiense. Put plainly: Antitrypanosomal activity against Trypanosoma brucei rhodesiense STIB900 infected NMRI mouse assessed as infection cure rate at 4 mg/kg, ip dosed for 4 days. It is filed as functional, organism-based. Further details: dose 4 mg/kg.
Data set [3] relates to Trypanosoma brucei rhodesiense. Put plainly: Antitrypanosomal activity against Trypanosoma brucei rhodesiense STIB900 infected NMRI mouse assessed mean survival time at 4 mg/kg, ip dosed for 4 days. It is filed as functional. The settings on record: route intraperitoneal.
Data set [4] concerns Trypanosoma brucei rhodesiense. Put plainly: Antitrypanosomal activity against Trypanosoma brucei rhodesiense STIB900. It is filed as functional, organism-based.
In another data set the test system is Plasmodium falciparum. Put plainly: Antimalarial activity against chloroquine-resistant Plasmodium falciparum K1. It is filed as functional, organism-based.
Data set [5] is described as follows: Selectivity index, ratio of IC50 for rat L6 cells to IC50 for chloroquine-resistant Plasmodium falciparum K1. It is filed as toxicity, cell-based. The settings on record: read-out: Ratio IC50.
The next data set deals with Leishmania donovani. Put plainly: Antileishmanial activity against Leishmania donovani MHOM/SD/62/1S-CL2D amastigotes. It is filed as functional, organism-based. The method in brief: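 IC50 taken as the average of duplicate determinations against L. donovani.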
Data set [6] is described as follows: Selectivity index, ratio of IC50 for rat L6 cells to IC50 for Leishmania donovani MHOM/SD/62/1S-CL2D amastigotes. It is filed as toxicity, cell-based. As to conditions: read-out: Ratio IC50.
Another data set concerns L6. Put plainly: Cytotoxicity against rat L6 cells. It is filed as cell-based. The method in brief: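 Rat L6 myoblasts served as the cytotoxicity measure. IC50 is the average of duplicate determinations.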
Data set [7] relates to Trypanosoma brucei rhodesiense. In words: Antitrypanosomal activity against Trypanosoma brucei rhodesiense STIB900 infected NMRI mouse assessed as infection cure rate at 10 mg/kg, ip dosed for 4 days. More on the design: dose 10 mg/kg. It is filed as functional, organism-based. The essentials: (§1)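 Mice infected with T. b. rhodesiense STIB900 were dosed intraperitoneally once daily for 4 days. Outcome was scored as cured/infected animals out of groups of four, plus mean survival days post infection for mice showing parasitemia relapse.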

Data set [8] concerns Trypanosoma brucei rhodesiense. Put plainly: Antitrypanosomal activity against Trypanosoma brucei rhodesiense STIB900 infected NMRI mouse assessed as infection cure rate at 5 mg/kg, ip dosed for 4 days. It is filed as functional, organism-based. Further details: dose 5 mg/kg. The method in brief:
as §1

For data set [9], the system named is Trypanosoma brucei rhodesiense. In words: Antitrypanosomal activity against Trypanosoma brucei rhodesiense STIB900 infected NMRI mouse assessed mean survival time at 10 mg/kg, ip dosed for 4 days. It is filed as functional. The settings on record: route intraperitoneal.
In data set [10] the test system is Trypanosoma brucei rhodesiense. In words: Antitrypanosomal activity against Trypanosoma brucei rhodesiense STIB900 infected NMRI mouse assessed mean survival time at 5 mg/kg, ip dosed for 4 days. It is filed as functional. The settings on record: route intraperitoneal.

Consider `Nc1nc(N)nc(Nc2ccc([As]3SCC(CO)S3)cc2)n1` (centres undefined) [MELARSOPROL], for which the selectivity ratio in data set [1] amounted to 1220. The result in data set [2] was Active. In data set [3], the Survival was over 60 days.
Regarding `CC(C)NC(=N)c1ccc(OCc2cccc(COc3ccc(C(=N)NC(C)C)cc3)c2)cc1`, the half-inhibitory concentration (IC50) in data set [4] is 68 nM; in the data set with Plasmodium falciparum, 3.6 nM; with Leishmania donovani, 7270 nM; with L6 it was over 169000 nM. The figures for the selectivity ratio in [1], in [5] and in data set [6] were over 2490, over 46900 and over 23.2, respectively. Further, the outcome in data set [7] and in data set [8] was Active. In addition, the figures for the Survival in [9] and in [10] were over 60 days and over 51.5 days, respectively.
